{
  "source": "ChEMBL document CHEMBL1158078",
  "about": "“Integerrimides A and B, cyclic heptapeptides from the latex of Jatropha integerrima” (J Nat Prod, 2006)",
  "key": {"Human alphaherpesvirus 1 [1]": {"test_system": "Human alphaherpesvirus 1", "assay": "Antiviral activity against HSV1 ATCC VR260 by colorimetry", "format": "functional, organism-based", "method_in_brief": "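HSV-1 strain ATCC VR 260; colorimetric method; compounds tested at 50 μg/mL; acyclovir as positive control.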"}, "[2]": {"test_system": "Mycobacterium tuberculosis", "assay": "Antimycobacterial activity"}, "IPC-298 [3]": {"test_system": "IPC-298", "assay": "Cytotoxicity against human IPC298 cells assessed as apoptotic cell nuclei level at 50 uM after 2 days", "format": "functional, cell-based", "method_in_brief": "(§1)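 IPC-298 melanoma cells grown in DMEM/Ham's F12 with stabilized L-glutamine, 10% heat-inactivated FCS, penicillin/streptomycin. Plated at 100 000 cells per cm², cultured with or without compound (10 and 50 μM) for 2 days. Viable cells counted on phase-contrast digital pictures as cells per 0.36 mm². Debris and apoptotic nuclei judged by microscopy.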"}, "Gallus gallus [4]": {"species": "Gallus gallus", "assay": "Inhibition of blebbistatin-induced neurite outgrowth in chicken medulla neurons at 50 uM after 24 hrs", "format": "functional"}, "Human alphaherpesvirus 1 [5]": {"test_system": "Human alphaherpesvirus 1", "assay": "Antiviral activity against HSV1 ATCC VR260 at 50 ug/mL by colorimetry", "format": "functional, organism-based", "method_in_brief": "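Against HSV-1 strain ATCC VR 260, colorimetric method; compounds at 50 μg/mL; acyclovir as positive control.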"}, "Capan-2": {"test_system": "Capan-2", "assay": "Inhibition of cell migration of human Capan 2 cells at 50 uM after 20 h by scratch migration assay", "conditions": "Capan-2, 20 h"}, "[6]": {"assay": "Toxicity against chicken medulla neurons assessed as effect on cell viability at 50 uM after 24 hrs", "parameters": "species or system Gallus gallus"}, "[7]": {"assay": "Toxicity against E7 chicken spinal cord neurons assessed as effect on cell viability at 50 uM after 2 days", "parameters": "species or system Gallus gallus", "conditions": "48 h"}, "Candida albicans [8]": {"test_system": "Candida albicans", "assay": "Antimicrobial activity against Candida albicans ATCC 90028 at 50 ug/mL by tetrazolium/formazan assay", "format": "functional, organism-based", "method_in_brief": "(§2)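 Candida albicans ATCC 90028 tested by tetrazolium/formazan assay; compounds at 50 μg/mL.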"}, "Homo sapiens": {"species": "Homo sapiens", "assay": "Effect on cell viability of human Capan II cells assessed as cell morphology changes at 50 uM after 20 h"}, "IPC-298 [9]": {"test_system": "IPC-298", "assay": "Cytotoxicity against human IPC298 cells assessed as cell debris level at 50 uM after 2 days", "format": "functional, cell-based", "method_in_brief": "as §1"}, "IPC-298 [10]": {"test_system": "IPC-298", "assay": "Antiproliferative activity against human IPC298 cells assessed as cell density at 50 uM after 2 days", "format": "functional", "method_in_brief": "as §1"}, "Plasmodium falciparum": {"test_system": "Plasmodium falciparum", "assay": "Antimalarial activity against multidrug-resistant Plasmodium falciparum K1 at 10 ug/mL", "format": "functional, organism-based", "method_in_brief": "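P. falciparum K1 maintained in continuous culture; in vitro activity quantified by microculture radioisotope technique; compounds tested at 10 μg/mL.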"}, "Gallus gallus [11]": {"species": "Gallus gallus", "assay": "Inhibition of neurite outgrowth in E7 chicken spinal cord neurons at 50 uM after 2 days", "format": "functional", "method_in_brief": "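Spinal cord (anterior) from 7-day chicken embryos dissociated with trypsin/DNAseI at 37 °C for 20 min, washed in HEPES-buffered medium. 50 000 cells plated per 1 cm² on polylysine/fibronectin coating in HBM with 10% FCS at 37 °C, no CO₂. Cultured with or without compound (10 or 50 μM) for 2 days; neurites scored by phase-contrast microscopy.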"}, "Candida albicans [12]": {"test_system": "Candida albicans", "assay": "Antimicrobial activity against Candida albicans ATCC 90028 by tetrazolium/formazan assay", "format": "functional, organism-based", "method_in_brief": "as §2"}},
  "note": "Calls of active or inactive are those of the source. The calls are words filed in the database; no cut-off is given here. Residues, ends and D or L forms follow the SMILES beside them.",
  "data": [
    {"smiles": "Nc1nc2c(ncn2COCCO)c(=O)[nH]1", "note": "[ACYCLOVIR]", "values": [
      {"measurement": "IC50", "setting": "Human alphaherpesvirus 1 [1]", "result": 0.5, "unit": "µg/mL"}
    ]},
    {"smiles": "NC[C@H]1O[C@H](O[C@H]2[C@H](O)[C@@H](O[C@H]3O[C@H](CO)[C@@H](O)[C@H](N)[C@H]3O)[C@H](N)C[C@@H]2N)[C@H](O)[C@@H](O)[C@@H]1O", "note": "[KANAMYCIN]", "values": [
      {"measurement": "MIC", "setting": "[2]", "result": 2.5, "unit": "µg/mL"}
    ]},
    {"smiles": "CC(C)C[C@@H]1NC(=O)CNC(=O)[C@H](Cc2c[nH]c3ccccc23)NC(=O)[C@@H]2CCCN2C(=O)[C@H]([C@@H](C)O)NC(=O)[C@H](CC(C)C)NC(=O)[C@H](CC(C)C)NC1=O", "note": "[INTEGERRIMIDE A] (cyclo(GLLLTPW))", "values": [
      {"measurement": "Activity", "setting": "IPC-298 [3]", "result": "inactive"},
      {"measurement": "Activity", "setting": "Gallus gallus [4]", "result": "Active"},
      {"measurement": "Activity", "setting": "Human alphaherpesvirus 1 [5]", "result": "inactive"},
      {"measurement": "inhibition at 50 µM", "setting": "Capan-2", "result": 30, "unit": "%"},
      {"measurement": "Activity", "setting": "[6]", "result": "Non-toxic"},
      {"measurement": "Activity", "setting": "[7]", "result": "Non-toxic"},
      {"measurement": "Activity", "setting": "Candida albicans [8]", "result": "inactive"},
      {"measurement": "Activity", "setting": "Homo sapiens", "result": "inactive"},
      {"measurement": "Activity", "setting": "IPC-298 [9]", "result": "inactive"},
      {"measurement": "Activity", "setting": "IPC-298 [10]", "result": 40, "unit": "%"},
      {"measurement": "Activity", "setting": "Plasmodium falciparum", "result": "inactive"},
      {"measurement": "Activity", "setting": "Gallus gallus [11]", "result": "Active"}
    ]},
    {"smiles": "CC(C)C[C@@H]1NC(=O)[C@H](C)NC(=O)[C@H](Cc2c[nH]c3ccccc23)NC(=O)[C@@H]2CCCN2C(=O)[C@H](CO)NC(=O)[C@H](C(C)C)NC(=O)[C@H](CC(C)C)NC1=O", "note": "[INTEGERRIMIDE B] (cyclo(ALLVSPW))", "values": [
      {"measurement": "Activity", "setting": "IPC-298 [3]", "result": "inactive"},
      {"measurement": "Activity", "setting": "Human alphaherpesvirus 1 [5]", "result": "inactive"},
      {"measurement": "inhibition at 50 µM", "setting": "Capan-2", "result": 20, "unit": "%"},
      {"measurement": "Activity", "setting": "[6]", "result": "Non-toxic"},
      {"measurement": "Activity", "setting": "[7]", "result": "Non-toxic"},
      {"measurement": "Activity", "setting": "Candida albicans [8]", "result": "inactive"},
      {"measurement": "Activity", "setting": "Homo sapiens", "result": "inactive"},
      {"measurement": "Activity", "setting": "IPC-298 [9]", "result": "inactive"},
      {"measurement": "Activity", "setting": "IPC-298 [10]", "result": 40, "unit": "%"},
      {"measurement": "Activity", "setting": "Plasmodium falciparum", "result": "inactive"},
      {"measurement": "Activity", "setting": "Gallus gallus [11]", "result": "Active"}
    ]},
    {"smiles": "C[C@@H]1[C@H](O)[C@@H](C)/C=C/C=C/C=C/C=C/C=C/C=C/C=C/[C@H](O[C@@H]2O[C@H](C)[C@@H](O)[C@H](N)[C@@H]2O)C[C@@H]2O[C@](O)(C[C@@H](O)C[C@@H](O)[C@H](O)CC[C@@H](O)C[C@@H](O)CC(=O)O[C@H]1C)C[C@H](O)[C@H]2C(=O)O", "note": "[AMPHOTERICIN B]", "values": [
      {"measurement": "IC50", "setting": "Candida albicans [12]", "result": 0.08, "unit": "µg/mL"}
    ]},
    {"smiles": "NNC(=O)c1ccncc1", "note": "[ISONIAZID]", "values": [
      {"measurement": "MIC", "setting": "[2]", "result": 0.1, "unit": "µg/mL"}
    ]},
    {"smiles": "CO[C@H]1/C=C/O[C@@]2(C)Oc3c(C)c(O)c4c(O)c(c(/C=N/N5CCN(C)CC5)c(O)c4c3C2=O)NC(=O)/C(C)=C\\C=C\\[C@H](C)[C@H](O)[C@@H](C)[C@@H](O)[C@@H](C)[C@H](OC(C)=O)[C@@H]1C", "note": "[RIFAMPIN]", "values": [
      {"measurement": "MIC", "setting": "[2]", "result": 0.0023, "unit": "µg/mL"}
    ]}
  ]
}
